HTRA1 inhibitor: HTRA1 serine protease inhibitors, primary screen, biochemical, fluorescence polarization, HTS; Q92743; recombinant HTRA1, FP-rhodamine activity-based probe; inhibition, % at 5.96 µM; 340,000 tested, 0.5% active; in the data active = inhibition above about 36%;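 also: 0% = enzyme with DMSO and 100% = wells lacking enzyme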
ABHD4 inh: ABHD4 inhibitors, primary screen, biochemical, fluorescence polarization, mouse. (Lyso)-N-acylphosphatidylethanolamine lipase (Mus musculus), Q8VD66. purified mABHD4, FP-Rh probe fluorescence polarization. inhibition, % at 8.92 µM. 370,000 tested, 0.54% active;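 active = inhibition exceeding the mean over every tested compound plus 3 SD, cut at about 30% in these data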;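 also: 0% = plate median of compound wells and 100% = S159A mutant with DMSO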
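Test system: mABHD4 protein; Read-out basis: % inhibition; Incubation: 45 min + 60 min at 25 °C; Repeats: single replicate; Technique: fluorescence polarization with parallel and perpendicular emission, 525/598 nm; Compound: 8.92 µM, single dose; Benchmarks: full inhibition S159A mutant plus DMSO, zero as sample-well median.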
PRMT1 inh: PRMT1 methyltransferase inhibitors, primary screen, biochemical, fluorescence polarization | Protein arginine N-methyltransferase 1 (Homo sapiens), Q99873 | recombinant PRMT1, activity-based probe fluorescence polarization | inhibition, % at 2.79 µM | 370,000 tested, 1.3% active;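 active = inhibition above about 21% made by adding two undisclosed values, limit read from the data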
SIAE inh: human SIAE inhibitors, primary screen, biochemical, fluorescence polarization, FP-Rh probe, 1536-well HTS; Sialate O-acetylesterase (Homo sapiens), Q9HAT2; SIAE FP-Rh probe binding; inhibition, % at 9.66 µM; 370,000 tested, 0.69% active;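 active = inhibition above a cutoff: mean of compounds within the control limits plus 3 SD of those, cut at about 17% in these data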;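 also: 0% = plate median of compound wells and 100% = probe without SIAE protein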
Target sequence (Q9HAT2 whole entry, looked up): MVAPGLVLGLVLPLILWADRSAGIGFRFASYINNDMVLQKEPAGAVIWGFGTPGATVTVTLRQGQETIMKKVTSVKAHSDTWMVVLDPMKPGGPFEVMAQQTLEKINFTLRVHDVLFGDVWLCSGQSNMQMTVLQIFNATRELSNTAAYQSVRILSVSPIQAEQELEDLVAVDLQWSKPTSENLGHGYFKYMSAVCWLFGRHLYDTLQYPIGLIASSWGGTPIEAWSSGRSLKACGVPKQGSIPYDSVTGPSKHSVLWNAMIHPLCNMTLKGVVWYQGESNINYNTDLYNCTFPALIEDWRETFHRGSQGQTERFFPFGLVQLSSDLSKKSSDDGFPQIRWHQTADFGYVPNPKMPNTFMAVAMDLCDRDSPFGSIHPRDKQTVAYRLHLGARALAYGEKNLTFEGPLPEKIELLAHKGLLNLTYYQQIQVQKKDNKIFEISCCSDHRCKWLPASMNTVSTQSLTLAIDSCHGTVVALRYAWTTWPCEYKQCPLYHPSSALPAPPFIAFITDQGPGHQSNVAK
rCAG RNA binder: binders of r(CAG) RNA repeats, primary screen, biochemical, fluorescence; r(CAG) RNA repeat, TO-PRO-1 dye displacement fluorescence; inhibition, % at 3 µM; 370,000 tested, 1.3% active; AID 651821, 2012;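 active = inhibition above the plate cutoff, the mean of all test compounds on that plate plus 3 SD, cut at about 35% in these data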;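 also: 0% = DMSO alone and 100% = 100 µM mitoxantrone as full dye displacement; higher means more dye released from RNA so lower well fluorescence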
SIAE confirm: human SIAE inhibitors, retest, confirmation, biochemical, fluorescence polarization, FP-Rh probe, triplicate | inhibition, % at 9.66 µM | 2,300 tested, 13% active | shares compounds with SIAE inh | SIAE FP-Rh activity-based probe | AID 1117263, 2014;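 active = mean inhibition of the replicates above the hit cutoff set in the primary screen, cut at about 17% in these data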;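 also: 0% = SIAE with DMSO and probe and 100% = probe without SIAE; inhibitors lower polarization as more probe stays unbound to SIAE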
* hit, by the source's call; / = no result given. Sampled rows, rich in hits. Any-hit rate of the full collection: about 3.3%.

SMILES	HTRA1 inhibitor	ABHD4 inh	PRMT1 inh	SIAE inh	rCAG RNA binder	SIAE confirm
O=C(NC1CCCCC1)Oc1cccc2ccccc12	3.6	3.7	-1.9	-1.1	-0.7	/
CCN1CCN(CCC(=O)Nc2cc(OC)ccc2OC)CC1	-0.1	4.3	0.9	19.8*	-3.8	5.6
CCc1cccc2c(C(C)c3ccccc3O)c[nH]c12 (stereo not drawn)	/	-9.6	0.2	6.1	5.9	/
CCOc1nc2ccccc2nc1NS(=O)(=O)c1ccccc1	9.6	-1.4	-0.5	-3.4	6.4	/
CCCC(=O)NCC(c1cccs1)S(=O)(=O)c1ccc(C)cc1 (stereo not drawn)	6.7	-2.8	-0.2	1.9	-5.0	/
CCn1c(=O)n(CC)c2cc(N3CCCC3)c(NC(=O)c3ccc(F)cc3)cc21	2.3	8.5	3.0	18.2*	-3.3	2.9
Nc1[nH]c(C(=O)c2ccccc2)c(-c2ccccn2)c1C(=O)c1c[nH]c2ccc(F)cc12	/	-1.2	3.1	4.8	8.2	/
COc1cc(C(=O)N2CCN(C3CCCCC3)CC2)cc(OC)c1OC	4.5	10.1	-2.5	18.5*	-5.8	9.7
Cc1cc2c(cc1C)NC1=C(N2)OC(c2cccc(O)c2)C1=O (stereo not drawn)	-2.1	-2.4	-3.1	27.7*	-1.7	-10.0
COc1ccc(NC(=O)Nc2cccs2)cc1OC	4.3	7.2	2.0	18.3*	7.4	8.2
Cc1cc(C)n2ncc(/C(N)=N/OC(=O)Nc3ccc(Cl)cc3)c2n1	/	2.2	3.4	5.7	-1.9	/
Cc1cccc(NC(=O)CSc2cn[nH]n2)c1	0.3	2.1	-0.5	-1.2	0.9	/
NNC(=O)c1sc2nc(N3CCOCC3)c3c(c2c1N)CCCC3	/	4.0	-1.8	17.9*	6.8	1.9
COc1ccccc1-n1c(C)nc2cc(C(=O)O)ccc21	9.8	-0.4	1.4	17.2*	4.2	-2.1
COc1ccc(CCN2C(=O)CC(C(N)=O)SC2=Nc2ccc(F)cc2)cc1OC (stereo not drawn)	6.0	2.7	-5.1	19.6*	-5.7	-5.1
S=C(Nc1ccc(Cl)c(Cl)c1)NC1CCCCC1	-18.0	/	/	/	/	/
Oc1ccccc1C=NNc1nc2ccccc2s1	13.0	10.2	-1.9	6.2	16.8	/
Cc1ccc(S(=O)(=O)n2nc(OC(=O)C3CCCCC3)cc2N)cc1	3.6	1.2	4.8	36.1*	-1.3	37.9*
CCOc1ccc(C2=Nn3c(nnc3-c3ccccc3OC)SC2)cc1	-23.9	-3.4	-3.6	4.6	-3.5	/
O=C(Cn1cnc(S(=O)(=O)N2CCCCC2)c1)NCc1ccco1	0.1	/	/	/	/	/
Cc1ccc(S(=O)(=O)Oc2ccccc2/C=N/N=C(N)N)cc1	-6.8	-1.8	-3.2	21.4*	17.1	-3.9
COC(=O)C1=CN(c2ccc(C(C)(C)C)cc2)C(N)=C(C#N)C1c1cccc([N+](=O)[O-])c1 (stereo not drawn)	/	7.7	0.5	3.8	11.2	/
O=S(=O)(c1ccccc1Cl)N1CCC(O)(c2cccnc2)CC1	-0.3	-3.6	-0.8	19.8*	-3.0	2.0
COc1ccc(Cc2nc3ccc(C(=O)N(C)CCc4cnn(C)c4)cc3o2)cc1OC	-1.1	-2.0	-2.1	-2.7	-7.2	/
COc1ccccc1OCCSc1nc2ccccc2n1CC(N)=O	2.7	-3.3	-2.9	17.5*	-3.2	-2.3
SMILES	HTRA1 inhibitor	ABHD4 inh	PRMT1 inh	SIAE inh	rCAG RNA binder	SIAE confirm
Cc1ccc(-n2ncc3c(N4CCN(c5ccccc5)CC4)ncnc32)c(C)c1	8.5	8.3	-3.1	17.8*	-6.9	2.5
O=C(C1CCN(c2cncnc2)CC1)N1CCOCC1	/	3.6	5.7	0.6	0.0	/
O=C(O)/C(=C\c1cccc(O)c1)c1ccc(S(=O)(=O)N2CCCC2)s1	-4.5	1.5	0.3	0.8	9.4	/
CCc1ccccc1NC(=O)C1C2C=CC(O2)C1C(=O)O (stereo not drawn)	2.4	9.3	6.8	0.0	-2.0	/
O=C(Nc1ccc(F)cc1)c1ccc2ncsc2c1	-13.1	2.1	9.2	-5.1	5.3	/
COC1=C[C@H](C(=O)N[C@H]2CCCC[C@@H]2NC(C)=O)[C@@]2(C)Cc3ccccc3[C@H]2CC1=O	/	0.9	2.3	0.4	10.1	/
O=C(Nc1ccc(Oc2ccccc2)cc1)C1CCN(c2nnc(-n3cccc3)s2)CC1	/	1.9	2.9	2.0	13.2	/
COc1cccc(OCC(O)CN2CCN(c3ccccc3)CC2)c1 (stereo not drawn)	8.2	2.3	-0.3	7.0	-10.1	/
O=C(CSc1nc2[nH]c(=O)cc(O)c2s1)Nc1cc(Cl)cc(Cl)c1	-31.4	10.9	9.7	-14.9	28.4	/
CCOC(=O)CN1CC23C=CC(O2)C(C(=O)Nc2cc(OC)ccc2OC)C3C1=O (stereo not drawn)	10.5	2.7	0.0	17.5*	1.8	-7.1
Cc1ccc(Nc2nnc(SCC(=O)Nc3ccccc3[N+](=O)[O-])s2)cc1	-0.2	1.0	0.2	24.9*	3.8	-0.5
COC(=O)C[C@H]1C=C[C@H](NS(=O)(=O)c2cn(C)cn2)[C@@H](CO)O1	/	-0.9	-1.5	-3.6	3.9	/
CC1(C)C(C(=O)OCC(Cl)(Cl)Cl)N2C(=O)C(NC(=O)Cc3ccccc3)C2S1=O (stereo not drawn)	2.4	7.8	14.3	6.7	-4.1	/
CCC(CC)C(=O)NCCCCc1ccccc1	3.6	-1.7	-0.1	19.9*	-1.1	-2.3
COc1ccc(NC(=O)COC(=O)CN2C(=O)C3CCCCC3C2=O)cc1OC (stereo not drawn)	4.7	-1.0	1.4	-1.5	0.0	/
CC(=O)Nc1ccc(OCC(O)Cn2c(C)nc3ccccc32)cc1 (stereo not drawn)	3.0	-2.0	-1.6	18.6*	-2.8	-5.3
O=C(O)CCCC(=O)Nc1cccc(C(=O)Nc2ccccc2C(=O)O)c1	-2.9	3.6	1.4	-2.8	5.5	/
CCOC(=O)N1CCN(C2=C(NS(=O)(=O)c3ccc(C)cc3)C(=O)c3ccccc3C2=O)CC1	17.4	19.8	2.4	19.9*	-1.6	8.4
CCC(CC)C(=O)NCCc1ccc(OC)cc1	-0.5	-4.0	-0.4	17.3*	-1.6	0.8
OCC1(CCc2ccccc2)CCCN(C/C=C/c2ccccc2)C1 (stereo not drawn)	-9.8	-0.8	-1.2	18.5*	-8.6	-2.4
O=C(OC12CCCN(C1)/C(=C/c1ccc(Cl)cc1)C2)C1CCCCC1 (stereo not drawn)	/	0.3	-0.4	17.8*	3.7	0.3

Compound activity from PubChem.
